Assay results taken from ChEMBL document CHEMBL1629439, “High-throughput identification of antibacterials against methicillin-resistant Staphylococcus aureus (MRSA) and the transglycosylase” (Bioorg Med Chem, 2010).
Converted amounts (≈) assume the structure as drawn.

What was measured:
[1] = system: Staphylococcus aureus; experiment: Antimicrobial activity against oxacillin- and methicillin-resistant Staphylococcus aureus isolate Sa-OXA-R2 after 18 to 24 hrs by alamar blue assay; type: functional
In short: (§1)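 Broth microdilution per NCCLS standard, Mueller-Hinton broth, 8-point twofold dilutions; exponentially growing cells at 5 10^5 cells/ml with compound, 18–24 h at 37 C; 20% Alamar blue added, fluorescence read; MIC90 taken as lowest concentration preventing at least 90% growth.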

[2] = system: Bacillus subtilis; experiment: Antimicrobial activity against Bacillus subtilis ATCC 23857 after 18 to 24 hrs by alamar blue assay; type: functional
In short: (§2)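 Broth microdilution per NCCLS in Mueller-Hinton broth, 8-point twofold dilutions, 384-well format. Exponential-phase cells at 5 × 10^5 cells/ml incubated with compound 18–24 h at 37 °C, then 20% Alamar blue added and fluorescence read. MIC90 taken as the lowest concentration preventing at least 90% bacterial growth.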

[3] = system: Escherichia coli; experiment: Antimicrobial activity against Escherichia coli ATCC […] after 18 to 24 hrs by alamar blue assay; type: functional; details: Escherichia coli; read-out: MIC; in short: as §2
[4] = system: Pseudomonas aeruginosa; experiment: Antimicrobial activity against Pseudomonas aeruginosa ATCC 25619 after 18 to 24 hrs by alamar blue assay; type: functional; details: Pseudomonas aeruginosa, ATCC 25619; read-out: MIC; in short: as §2
[5] = system: Acinetobacter baumannii; experiment: Antimicrobial activity against Acinetobacter baumannii ATCC 49139 after 18 to 24 hrs by alamar blue assay; type: functional; details: Acinetobacter baumannii, ATCC 49139; read-out: MIC; in short: as §2
[6] = system: Stenotrophomonas maltophilia; experiment: Antimicrobial activity against Stenotrophomonas maltophilia ATCC 13637 after 18 to 24 hrs by alamar blue assay; type: functional; details: Stenotrophomonas maltophilia, ATCC 13637; read-out: MIC; in short: as §2
[7] = system: Serratia marcescens; experiment: Antimicrobial activity against Serratia marcescens ATCC 14756 after 18 to 24 hrs by alamar blue assay; type: functional; details: Serratia marcescens, ATCC 14756; read-out: MIC; in short: as §2
[8] = system: Mycolicibacterium smegmatis; experiment: Antimicrobial activity against Mycobacterium smegmatis BCRC 11565 after 18 to 24 hrs by alamar blue assay; type: functional; details: Mycolicibacterium smegmatis, BCRC 11565; read-out: MIC; in short: as §2
[9] = Inhibition of transglycosylase assessed as inhibition of NBD- labelled lipid II polymerization
In short: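 100 µM NBD-labelled lipid II incubated 30 min with full-length PBP (EC, SA or Mtb) and 10 ng/µl N-acetylmuramidase in 50 mM Tris-HCl pH 8.0, 10 mM MgCl2, 0.1% Triton X-100, 10% DMSO, 15% MeOH. Supernatant run on anion-exchange HPLC with 20 mM–0.5 M ammonium acetate gradient. Inhibition calculated from substrate peak-area percentage. IC50 determined. S. aureus strains share one SA enzyme.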

[10] = system: Staphylococcus aureus; experiment: Antimicrobial activity against methicillin-resistant Staphylococcus aureus isolate NTUH4722 after 18 to 24 hrs by alamar blue assay; type: functional; in short: as §1
[11] = system: Staphylococcus aureus; experiment: Antimicrobial activity against methicillin-resistant Staphylococcus aureus ATCC 33592 after 18 to 24 hrs by alamar blue assay; type: functional; details: Staphylococcus aureus, ATCC 33592; read-out: MIC; in short: as §1
[12] = system: Staphylococcus aureus; experiment: Antimicrobial activity against Staphylococcus aureus ATCC 29213 after 18 to 24 hrs by alamar blue assay

Row | Structure (SMILES) | MIC [1] [µg/mL] | MIC [2] [µg/mL] | MIC [3] [µg/mL] | MIC [4] [µg/mL] | MIC [5] [µg/mL] | MIC [6] [µg/mL] | MIC [7] [µg/mL] | MIC [8] [µg/mL] | IC90 [9] [µM] | MIC [10] [µg/mL] | MIC [11] [µg/mL] | MIC [12] [µg/mL]
1 | O=C(Nc1cc(Cl)ccc1Oc1ccc(Cl)c2ccccc12)c1cc(Cl)cc(Br)c1O | ≤ 0.03 | < 0.03 | 8 (≈ 14.9 µM) | 16 (≈ 29.8 µM) | 16 (≈ 29.8 µM) | 16 (≈ 29.8 µM) | 16 (≈ 29.8 µM) | 0.5 (≈ 0.93 µM) | 100 | ≤ 0.03 | 16 (≈ 29.8 µM) | 8 (≈ 14.9 µM)
2 | Cc1ccc(C(C)C)c(Oc2ccc(Cl)cc2NC(=O)c2cc(Cl)cc(Cl)c2O)c1 | ≤ 0.03 | < 0.03 | 8 (≈ 17.2 µM) | 16 (≈ 34.4 µM) | 16 (≈ 34.4 µM) | 16 (≈ 34.4 µM) | 16 (≈ 34.4 µM) | 0.5 (≈ 1.08 µM) | 50 | ≤ 0.03 | 0.25 (≈ 0.538 µM) | 1 (≈ 2.15 µM)
3 | O=C(c1ccc(Cl)cc1)c1cc(NC(=O)c2cc(Br)cc(Br)c2O)ccc1Br | ≤ 0.03 | < 0.03 | 8 (≈ 13.6 µM) | 16 (≈ 27.2 µM) | 16 (≈ 27.2 µM) | 16 (≈ 27.2 µM) | 16 (≈ 27.2 µM) | 0.5 (≈ 0.85 µM) | 100 | ≤ 0.03 | ≤ 2 | ≤ 2
4 | O=C(Nc1cc(Cl)cc(C(=O)c2ccc(Cl)cc2)c1Cl)c1cc(Br)cc(Br)c1O | 8 (≈ 13.8 µM) | < 0.03 | 8 (≈ 13.8 µM) | 16 (≈ 27.7 µM) | 16 (≈ 27.7 µM) | 16 (≈ 27.7 µM) | 16 (≈ 27.7 µM) | 0.5 (≈ 0.864 µM) | 100 | 8 (≈ 13.8 µM) | 2 (≈ 3.46 µM) | 0.5 (≈ 0.864 µM)
5 | Cc1ccc(C(C)C)c(Oc2ccc(Cl)cc2NC(=O)c2cc(I)cc(I)c2O)c1 | ≤ 0.03 | < 0.03 | 8 (≈ 12.4 µM) | 16 (≈ 24.7 µM) | 16 (≈ 24.7 µM) | 16 (≈ 24.7 µM) | 16 (≈ 24.7 µM) | 0.5 (≈ 0.772 µM) | 50 | ≤ 0.03 | 0.5 (≈ 0.772 µM) | 4 (≈ 6.18 µM)
6 | Cc1ccc(C(C)C)cc1Oc1ccc(Cl)cc1NC(=O)c1cc(Cl)ccc1O | ≤ 0.03 | < 0.03 | 8 (≈ 18.6 µM) | 16 (≈ 37.2 µM) | 16 (≈ 37.2 µM) | 16 (≈ 37.2 µM) | 16 (≈ 37.2 µM) | 0.5 (≈ 1.16 µM) | 100 | ≤ 0.03 | 0.5 (≈ 1.16 µM) | 0.5 (≈ 1.16 µM)
7 | O=C(Nc1ccc(Oc2ccc3ccccc3c2Cl)c(Cl)c1)c1cc(I)cc(I)c1O | ≤ 0.03 | < 0.03 | 8 (≈ 11.8 µM) | 16 (≈ 23.7 µM) | 16 (≈ 23.7 µM) | 16 (≈ 23.7 µM) | 16 (≈ 23.7 µM) | 0.5 (≈ 0.74 µM) | > 100 | ≤ 0.03 | 8 (≈ 11.8 µM) | 8 (≈ 11.8 µM)
8 | O=C(Nc1cc(S(=O)(=O)c2ccc(Cl)cc2)ccc1Cl)c1cc(I)cc(I)c1O | ≤ 0.03 | < 0.03 | 8 (≈ 11.9 µM) | 16 (≈ 23.7 µM) | 16 (≈ 23.7 µM) | 16 (≈ 23.7 µM) | 16 (≈ 23.7 µM) | 0.5 (≈ 0.742 µM) | 100 | ≤ 0.03 | 8 (≈ 11.9 µM) | 8 (≈ 11.9 µM)
9 | O=C(Nc1cc(Cl)ccc1Oc1ccc(Br)c2ccccc12)c1cc(Cl)cc(I)c1O | ≤ 0.03 | < 0.03 | 8 (≈ 12.7 µM) | 16 (≈ 25.4 µM) | 16 (≈ 25.4 µM) | 16 (≈ 25.4 µM) | 16 (≈ 25.4 µM) | 0.5 (≈ 0.795 µM) | 100 | ≤ 0.03 | 4 (≈ 6.36 µM) | 8 (≈ 12.7 µM)
